Data as given in ChEMBL document CHEMBL3046818, “Photosynthesis-Inhibiting efficiency of 4-chloro-2-(chlorophenylcarbamoyl)phenyl alkylcarbamates” (Bioorg Med Chem Lett, 2011).

Assays:
[1] = Half life in aqueous buffer solutions at pH 7 by HPLC analysis; type: ADME; details: aqueous buffer solution
[2] = target: Photosystem II protein D1 (Spinacia oleracea, UniProt P69560); assay: Inhibition of photosystem II in Spinacia oleracea (spinach) chloroplasts assessed as reduction of photosynthetic electron transport
Summary of the method: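 PET in spinach chloroplasts read spectrophotometrically as DCPIP photoreduction in a chloroplast suspension at pH 7.2. Read within 2 min after adding the carbamate solution in DMSO. IC50 is the molar concentration giving a 50% decrease in activity relative to the untreated control.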

[3] = Chemical stability of the compound in aqueous buffer solutions at acidic pH by HPLC analysis; type: physicochemical
[4] = Half life in aqueous buffer solutions at pH 7.4 by HPLC analysis; type: ADME; details: aqueous buffer solution
[5] = Lipophilicity, log K of the compound; type: physicochemical; details: RP-HPLC capacity factor, C18 column, methanol mobile phase
Summary of the method: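 Lipophilicity measured by RP-HPLC as capacity factor k, reported as log k.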

[6] = target: Photosystem II protein D1 (Spinacia oleracea) (UniProt P69560); assay: Inhibition of photosystem II in Spinacia oleracea (spinach) chloroplasts assessed as restoration of photosynthetic electron transport relative to control in presence of DPC; set-up: scale not given: the % may be the effect or the level left
Summary of the method: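 Spinach chloroplasts were first treated with the carbamate, then given the artificial PS 2 donor 1,5-diphenylcarbazide (DPC). PET activity was then measured and expressed as % of the untreated control.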

half-life [1]	IC50 [2]	Stability [3]	half-life [4]	log K [5]	Activity [6]	SMILES
64 h	15.4 µM	Stable	43 h	0.7837	–	CCCCCCCCCNC(=O)Oc1ccc(Cl)cc1C(=O)Nc1cccc(Cl)c1
64 h	432 µM	Stable	43 h	1.0845	–	CCCCCCCCNC(=O)Oc1ccc(Cl)cc1C(=O)Nc1ccc(Cl)c(Cl)c1
64 h	82.3 µM	Stable	43 h	1.0234	–	CCNC(=O)Oc1ccc(Cl)cc1C(=O)Nc1ccc(Cl)c(Cl)c1
64 h	6.3 µM	Stable	43 h	0.7838	–	CCCCCNC(=O)Oc1ccc(Cl)cc1C(=O)Nc1ccc(Cl)cc1
64 h	7.1 µM	Stable	43 h	0.7872	–	CCCCCCCNC(=O)Oc1ccc(Cl)cc1C(=O)Nc1ccc(Cl)cc1
–	144 µM	Stable	–	1.0611	–	CCCCCCNC(=O)Oc1ccc(Cl)cc1C(=O)Nc1ccc(Cl)c(Cl)c1
64 h	506 µM	Stable	43 h	1.088	–	CCCCCCCCCNC(=O)Oc1ccc(Cl)cc1C(=O)Nc1ccc(Cl)c(Cl)c1
64 h	8 µM	Stable	43 h	0.7919	–	CCCCCCCCCNC(=O)Oc1ccc(Cl)cc1C(=O)Nc1ccc(Cl)cc1
64 h	–	Stable	43 h	1.0903	–	CCCCCCCCCCCNC(=O)Oc1ccc(Cl)cc1C(=O)Nc1ccc(Cl)c(Cl)c1
64 h	6.3 µM	Stable	43 h	0.7859	–	CCCCCCNC(=O)Oc1ccc(Cl)cc1C(=O)Nc1ccc(Cl)cc1
64 h	10.1 µM	Stable	43 h	0.7831	–	CCCCCCCCNC(=O)Oc1ccc(Cl)cc1C(=O)Nc1cccc(Cl)c1
64 h	18.3 µM	Stable	43 h	0.7902	–	CCCCCCCCCCCNC(=O)Oc1ccc(Cl)cc1C(=O)Nc1cccc(Cl)c1
64 h	15.8 µM	Stable	43 h	0.7873	–	CCCCCCCCCCNC(=O)Oc1ccc(Cl)cc1C(=O)Nc1cccc(Cl)c1
64 h	4.9 µM	Stable	43 h	0.7772	94%	CCCCCCCNC(=O)Oc1ccc(Cl)cc1C(=O)Nc1cccc(Cl)c1
64 h	7.4 µM	Stable	43 h	0.7899	–	CCCCCCCCNC(=O)Oc1ccc(Cl)cc1C(=O)Nc1ccc(Cl)cc1
64 h	15.6 µM	Stable	43 h	0.7523	–	CCNC(=O)Oc1ccc(Cl)cc1C(=O)Nc1cccc(Cl)c1
64 h	13.4 µM	Stable	43 h	0.7611	–	CCCCNC(=O)Oc1ccc(Cl)cc1C(=O)Nc1cccc(Cl)c1
64 h	169 µM	Stable	43 h	1.0667	–	CCCCCCCNC(=O)Oc1ccc(Cl)cc1C(=O)Nc1ccc(Cl)c(Cl)c1
–	1.9 µM	–	–	0.47	–	CN(C)C(=O)Nc1ccc(Cl)c(Cl)c1 [DCMU]
64 h	5.4 µM	Stable	43 h	0.7732	–	CCCCCNC(=O)Oc1ccc(Cl)cc1C(=O)Nc1cccc(Cl)c1
64 h	–	Stable	43 h	1.0894	–	CCCCCCCCCCNC(=O)Oc1ccc(Cl)cc1C(=O)Nc1ccc(Cl)c(Cl)c1
64 h	8.4 µM	Stable	43 h	0.7942	–	CCCCCCCCCCNC(=O)Oc1ccc(Cl)cc1C(=O)Nc1ccc(Cl)cc1
64 h	5.3 µM	Stable	43 h	0.7758	–	CCCCCCNC(=O)Oc1ccc(Cl)cc1C(=O)Nc1cccc(Cl)c1
64 h	9.7 µM	Stable	43 h	0.7695	94%	CCNC(=O)Oc1ccc(Cl)cc1C(=O)Nc1ccc(Cl)cc1
64 h	10.5 µM	Stable	43 h	0.7947	–	CCCCCCCCCCCNC(=O)Oc1ccc(Cl)cc1C(=O)Nc1ccc(Cl)cc1
64 h	99.2 µM	Stable	43 h	1.0601	–	CCCCCNC(=O)Oc1ccc(Cl)cc1C(=O)Nc1ccc(Cl)c(Cl)c1
